Source: ChEMBL document CHEMBL2046403, “Biochemical and pharmacological evaluation of 4-hydroxychromen-2-ones bearing polar C-3 substituents as anticoagulants” (Eur J Med Chem, 2012)

What was measured:
[1] = tested on: Rattus norvegicus; assay: Hepatotoxicity in Wistar albino rat assessed as change in serum iron level at 0.5 mg/kg, ip measured after 24 hrs; format: toxicity, organism-based; parameters: dose 0.5 mg/kg, route intraperitoneal; settings: in vivo
[2] = tested on: Rattus norvegicus; assay: Hepatotoxicity in Wistar albino rat assessed as change in serum ALT level at 0.5 mg/kg, ip measured after 24 hrs; format: toxicity, organism-based; parameters: dose 0.5 mg/kg, route intraperitoneal; settings: in vivo
[3] = tested on: Plasma; assay: Anticoagulant activity in Wistar albino rat plasma assessed as fibrinogen level at 0.5 mg/kg/day, ip administered for 5 days; format: functional; settings: route intraperitoneal
How it was run: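 Wistar rats (220–250 g), three per group, got one i.p. dose of 0.5 mg/kg per day for five days and were sacrificed on day six. […] Plasma fibrinogen was measured by biuret method at 540 nm.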

[4] = tested on: Rattus norvegicus; assay: Hepatotoxicity in Wistar albino rat assessed as change in serum bilirubin level at 0.5 mg/kg, ip measured after 24 hrs; format: toxicity, organism-based; parameters: dose 0.5 mg/kg, route intraperitoneal; settings: in vivo
[5] = tested on: Rattus norvegicus; assay: Hepatotoxicity in Wistar albino rat assessed as change in serum AST level at 0.5 mg/kg/day, ip administered for 5 days measured after second compound dose; settings: in vivo, 120 h
[6] = tested on: Rattus norvegicus; assay: Drug metabolism in Wistar albino rat assessed as coumarin-7-glucuronide level in urine at 1 mg/kg, ip measured after 72 hrs by GC/MS analysis; settings: in vivo
[7] = tested on: Rattus norvegicus; assay: Anticoagulant activity in Wistar rats in vivo assessed as prothrombin time
[8] = tested on: Plasma; assay: Anticoagulant activity in Wistar albino rat plasma assessed as international normalized ratio at 0.5 mg/kg, ip; format: functional; settings: route intraperitoneal
How it was run: (§1)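 Adult Wistar rats (2.5 months, 220–250 g), three per compound and control, were given a single i.p. dose of 0.1 or 0.5 mg/kg in ethanol solution and sacrificed 24 h later. […] Plasma prothrombin time was measured by Quick method and reported in seconds and as INR, from at least three measurements.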

[9] = tested on: Rattus norvegicus; assay: Hepatotoxicity in Wistar albino rat assessed as change in serum gamma-GT level at 0.5 mg/kg, ip measured after 24 hrs; format: toxicity, organism-based; parameters: dose 0.5 mg/kg, route intraperitoneal; settings: in vivo
[10] = tested on: Plasma; assay: Anticoagulant activity in Wistar albino rat plasma assessed as prothrombin time at 0.5 mg/kg, ip relative to warfarin; format: functional; settings: route intraperitoneal
How it was run: (§2)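 Rats (Wistar, 220–250 g, n=3 per group) were dosed i.p. with 0.5 mg/kg compound in ethanol solution. Prothrombin time was measured in plasma by Quick method and expressed as fold of the matching control value. […] Groups were compared by one-way ANOVA with Dunnett T3 or Bonferroni post-hoc tests.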

[11] = tested on: Plasma; assay: Anticoagulant activity in Wistar albino rat plasma assessed as prothrombin time at 0.5 mg/kg, ip relative to untreated control; format: functional; settings: route intraperitoneal; how it was run: as §2
[12] = tested on: Rattus norvegicus; assay: Hepatotoxicity in Wistar albino rat assessed as change in serum AST level at 0.5 mg/kg, ip measured after 24 hrs; format: toxicity, organism-based; parameters: dose 0.5 mg/kg, route intraperitoneal; settings: in vivo
[13] = tested on: Plasma; assay: Anticoagulant activity in Wistar albino rat plasma assessed as prothrombin time at 0.5 mg/kg/day, ip administered for 5 days measured after second dose; format: functional; settings: route intraperitoneal
How it was run: (§3)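 Wistar rats, three per group, were dosed i.p. at 0.5 mg/kg per day over five days in ethanol solution and sacrificed on day six. Plasma prothrombin time was measured by Quick method after the second 0.5 mg/kg administration, reported in seconds and INR. Where animals were dosed more than once, PTs were averaged.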

[14] = tested on: Plasma; assay: Anticoagulant activity in human plasma assessed as international normalized ratio at 1 mg/ml; format: functional
How it was run: (§4)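 Frozen human plasma (blood type A+) was used. Compounds were prepared at 1 mg/mL in a vehicle of 96% EtOH, 0.9% NaCl, 20% glycerol and phosphate buffer pH 7. Prothrombin time was measured by Quick method and reported in seconds and as INR, with SD from at least three measurements.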

[15] = tested on: Rattus norvegicus; assay: Drug metabolism in Wistar albino rat assessed as 7-hydroxycoumarin level in urine at 1 mg/kg, ip measured after 72 hrs by GC/MS analysis; settings: in vivo
[16] = tested on: Plasma; assay: Anticoagulant activity in Wistar albino rat plasma assessed as prothrombin time at 0.1 mg/kg, ip; format: functional; settings: route intraperitoneal; how it was run: as §1
[17] = tested on: Plasma; assay: Anticoagulant activity in Wistar albino rat plasma assessed as fibrinogen level; format: functional
How it was run: (§5)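 Adult albino Wistar rats (2.5 months old, 220–250 g), three per compound and control. […] Fibrin time and fibrinogen were determined on plasma. Fibrinogen was quantified by biuret method at 540 nm. At least three measurements, reported with standard deviation.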

[18] = target: VKORC1 (Rattus norvegicus); assay: Inhibition of VKORC1
[19] = tested on: Rattus norvegicus; assay: Hepatotoxicity in Wistar albino rat assessed as change in serum albumin level at 0.5 mg/kg, ip measured after 24 hrs; format: toxicity, organism-based; parameters: dose 0.5 mg/kg, route intraperitoneal; settings: in vivo
[20] = tested on: Plasma; assay: Anticoagulant activity in Wistar albino rat plasma assessed as international normalized ratio at 0.5 mg/kg/day, ip administered for 5 days measured after second dose; format: functional; settings: route intraperitoneal; how it was run: as §3
[21] = tested on: Rattus norvegicus; assay: Hepatotoxicity in Wistar albino rat assessed as change in serum ALT level at 0.5 mg/kg/day, ip administered for 5 days measured after second compound dose; settings: in vivo, 120 h
[22] = tested on: Rattus norvegicus; assay: Hepatotoxicity in Wistar albino rat assessed as change in serum iron level at 0.5 mg/kg/day, ip administered for 5 days measured after second compound dose; format: toxicity, organism-based; parameters: route intraperitoneal; settings: in vivo, 120 h
[23] = tested on: Plasma; assay: Anticoagulant activity in Wistar albino rat plasma assessed as fibrin time; format: functional; how it was run: as §5
[24] = tested on: Rattus norvegicus; assay: Hepatotoxicity in Wistar albino rat assessed as change in serum AST level at 0.5 mg/kg, ip measured after 24 hrs relative to untreated control; format: toxicity, organism-based; parameters: dose 0.5 mg/kg, route intraperitoneal; settings: in vivo
How it was run: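 Serum AST was measured 24 h after a single 0.5 mg/kg i.p. dose (ethanol solution) in Wistar rats, three per group, by IFCC UV kinetic method at 340 nm. Activity was expressed as fold of the negative (96% ethanol) control, and compared by one-way ANOVA with post-hoc tests.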

[25] = tested on: Plasma; assay: Anticoagulant activity in Wistar albino rat plasma assessed as prothrombin time at 0.5 mg/kg, ip; format: functional; settings: route intraperitoneal
How it was run: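 Adult Wistar rats (2.5 months, 220–250 g), three per compound and control, were given a single i.p. dose of 0.1 or 0.5 mg/kg in ethanol solution and sacrificed 24 h later. Plasma prothrombin time was measured by Quick method and reported in seconds and as INR, from at least three measurements.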

[26] = tested on: Rattus norvegicus; assay: Hepatotoxicity in Wistar albino rat assessed as change in serum protein level at 0.5 mg/kg, ip measured after 24 hrs; format: toxicity, organism-based; parameters: dose 0.5 mg/kg, route intraperitoneal; settings: in vivo
[27] = tested on: Plasma; assay: Anticoagulant activity in Wistar albino rat plasma assessed as international normalized ratio at 0.1 mg/kg, ip; format: functional; settings: route intraperitoneal; how it was run: as §1
[28] = tested on: Rattus norvegicus; assay: Hepatotoxicity in Wistar albino rat assessed as change in serum ALP level at 0.5 mg/kg, ip measured after 24 hrs; format: toxicity, organism-based; parameters: dose 0.5 mg/kg, route intraperitoneal; settings: in vivo
[29] = tested on: Rattus norvegicus; assay: Hepatotoxicity in Wistar albino rat assessed as change in serum gamma-GT level at 0.5 mg/kg, ip administered for 5 days measured after second compound dose; format: toxicity, organism-based; parameters: dose 0.5 mg/kg, route intraperitoneal; settings: in vivo, 120 h
[30] = tested on: Plasma; assay: Anticoagulant activity in human plasma assessed as prothrombin time at 1 mg/ml; format: functional; how it was run: as §4

Row | Drug metabolism [6] | IC50 [7] | Drug metabolism [15] | Structure (SMILES) | Activity [1] | Activity [2] | Activity [3] | Activity [4] | AST [5] | Activity [9] | Activity [12] | PT [13] | PT [16] | Activity [17] | Activity [19] | ALT [21] | Activity [22] | Time [23] | fold change (FC) [24] | PT [25] | Activity [26] | also measured
1 | Active | 141 µM | Active | CCOC(=O)C(C(=O)OCC)=C(C)c1c(O)c2ccccc2oc1=O | 28.4 µmol/L | 71.8 U/L | 1.6 g/L | 2 µmol/L | 209.9 U/L | 3.1 U/L | 238.3 U/L | 30 s | 10.3 s | 5.1 g/L | 35.2 g/L | 55.5 U/L | 17.7 µmol/L | 51.3 s | 1.41 | 10.5 s | 67.2 g/L | Ratio [8]: 0.13; Activity [10]: 86.06%; fold change (FC) [11]: 1.08; Ratio [14]: 1.99; Ki [18]: 68.9 µM; Ratio [20]: 0.13; Ratio [27]: 0.13; Activity [28]: 513 U/L; Activity [29]: 2.3 U/L; PT [30]: 23 s
2 | Active | 741 µM | Active | O=c1oc2ccccc2c(O)c1-c1csc(Nc2cccc([N+](=O)[O-])c2)n1 | 29.7 µmol/L | 52.4 U/L | 1.74 g/L | 2.2 µmol/L | 210.7 U/L | 2.8 U/L | 294.6 U/L | 28.1 s | 9.6 s | 0.6 g/L | 39.7 g/L | 65.1 U/L | 17.3 µmol/L | >500 s | 1.74 | 14.4 s | 64.2 g/L | fold change (FC) [10]: 1.18; fold change (FC) [11]: 1.48; Activity [28]: 225 U/L; Activity [29]: 2.6 U/L; PT [30]: 24.4 s
3 | Active | 69.2 µM | Active | Cc1cccc(Nc2nc(-c3c(O)c4ccccc4oc3=O)cs2)c1 | 28.4 µmol/L | 67.3 U/L | 1.2 g/L | 1.8 µmol/L | 175.5 U/L | 2.2 U/L | 284.6 U/L | 28.1 s | 9.6 s | 2 g/L | 41.9 g/L | 62.4 U/L | 17.3 µmol/L | 27.6 s | 1.68 | 9.7 s | 66.2 g/L | Activity [10]: 79.51%; Activity [28]: 172 U/L; Activity [29]: 3 U/L; PT [30]: 25 s
